Assay results published in ChEMBL document CHEMBL2311247, “Antimicrobial activity of various 4- and 5-substituted 1-phenylnaphthalenes” (2013).
≈ marks a conversion by molar mass, not a printed value. Calls of active or inactive are those of the source. No cut-off for these calls is given here.

Tests used:
Staphylococcus aureus [1] = test: Antibacterial activity against methicillin-resistant Staphylococcus aureus ATCC 33591 assessed as growth inhibition after 24 hrs by CLSI broth microdilution method; format: functional; conditions: ATCC 33591, 24 h
In short: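 CLSI broth microdilution. Log-phase bacteria at 10⁵ CFU/mL are added to 2-fold serial dilutions from 64 to 0.031 µg/mL in cation-adjusted Mueller-Hinton broth with 2% NaCl. Plates are incubated aerobically for 24 h at 37 °C and growth is read as OD₆₀₀. MIC is the lowest concentration giving ≥90% growth inhibition.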

Enterococcus faecalis [2] = test: Antibacterial activity against vancomycin-sensitive Enterococcus faecalis ATCC 19433 assessed as growth inhibition after 24 hrs by CLSI broth microdilution method; format: functional; conditions: ATCC 19433, 24 h
In short: (§1)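 Run per CLSI broth microdilution. Log-phase E. faecalis at 10⁵ CFU/mL in brain-heart infusion broth with 2-fold serial dilutions (64 to 0.031 µg/mL), incubated aerobically 24 h at 37 °C. Growth is measured by OD₆₀₀, and MIC is the lowest concentration inhibiting growth by ≥90%.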

Enterococcus faecalis [3] = test: Antibacterial activity against vancomycin-resistant Enterococcus faecalis ATCC 51575 assessed as growth inhibition after 24 hrs by CLSI broth microdilution method; format: functional; conditions: ATCC 51575, 24 h; in short: as §1
Staphylococcus aureus [4] = test: Antibacterial activity against methicillin-sensitive Staphylococcus aureus 8325-4 assessed as growth inhibition after 24 hrs by CLSI broth microdilution method; format: functional; conditions: 8325-4, 24 h
In short: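 MSSA strain 8325-4; log-phase inoculum at 10⁵ CFU/mL. 2-fold serial dilutions, 64 to 0.031 µg/mL, in cation-adjusted Mueller-Hinton broth. Aerobic incubation, 24 h, 37 °C. Growth read as OD₆₀₀. MIC is the lowest concentration giving ≥90% growth inhibition.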

[5] = target: T1, Cell division protein FtsZ (Staphylococcus aureus) (UniProt P0A031); test: Stimulation of Staphylococcus aureus ATCC 33591-D FtsZ polymerization expressed in Escherichia coli BL21 (DE3) assessed as inhibition of FtsZ Z-ring formation at 40 ug/mL by microtiter plate-based turbidity assay; conditions: TDE = time-dependent effect
T1 sequence (whole entry): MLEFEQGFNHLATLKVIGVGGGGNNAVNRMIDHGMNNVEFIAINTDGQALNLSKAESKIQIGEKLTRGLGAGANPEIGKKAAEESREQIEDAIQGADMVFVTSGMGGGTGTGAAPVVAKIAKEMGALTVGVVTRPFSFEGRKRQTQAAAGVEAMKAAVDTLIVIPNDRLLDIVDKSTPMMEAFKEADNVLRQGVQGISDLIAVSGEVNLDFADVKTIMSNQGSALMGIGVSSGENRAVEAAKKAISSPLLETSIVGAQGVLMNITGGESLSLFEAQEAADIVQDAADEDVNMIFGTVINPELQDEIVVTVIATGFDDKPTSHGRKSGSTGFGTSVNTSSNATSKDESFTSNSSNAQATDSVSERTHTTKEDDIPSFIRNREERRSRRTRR
In short: (§2)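 SaFtsZ expressed in E. coli BL21 (DE3) under 1 mM IPTG induction for 3 h at 37 °C. Purified by MonoQ anion exchange then Superdex-200, about 90% pure. Turbidity assay at 25 °C in 50 mM Tris·HCl pH 7.4, 50 mM KCl, 2 mM magnesium acetate, 1 mM GTP. Compound at 40 µg/mL. Reaction started with 10 µM protein (final). A₃₄₀ monitored continuously for 300 min.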

[6] = target: T1, Cell division protein FtsZ (Staphylococcus aureus); test: Stimulation of Staphylococcus aureus ATCC 33591-D FtsZ polymerization expressed in Escherichia coli BL21 (DE3) assessed as inhibition of FtsZ Z-ring formation at 40 ug/mL measured for 300 mins by microtiter plate-based turbidity assay; in short: as §2

Row | SMILES | MIC (Staphylococcus aureus [1]) [µg/mL] | MIC (Enterococcus faecalis [2]) [µg/mL] | MIC (Enterococcus faecalis [3]) [µg/mL] | MIC (Staphylococcus aureus [4]) [µg/mL] | inhibition [5] | inhibition [6]
1 | CC(C)(C)c1ccc(-c2cccc3c(CC(=N)N)cccc23)cc1 | 4 (≈ 12.6 µM) | 4 (≈ 12.6 µM) | 8 (≈ 25.3 µM) | 4 (≈ 12.6 µM) | – | –
2 | NC(N)=NCc1cccc2c(-c3ccc(Br)cc3)cccc12 | 8 (≈ 22.6 µM) | 8 (≈ 22.6 µM) | 8 (≈ 22.6 µM) | 2 (≈ 5.65 µM) | – | –
3 | CC(C)(C)c1ccc(-c2ccc(CCN=C(N)N)c3ccccc23)cc1 | 4 (≈ 11.6 µM) | 2 (≈ 5.79 µM) | 4 (≈ 11.6 µM) | 2 (≈ 5.79 µM) | – | –
4 | CC(C)(C)c1ccc(-c2ccc(CN=C(N)N)c3ccccc23)cc1 | 2 (≈ 6.03 µM) | 2 (≈ 6.03 µM) | 2 (≈ 6.03 µM) | 2 (≈ 6.03 µM) | – | –
5 | CN(C)[C@@H]1C(O)=C(C(N)=O)C(=O)[C@@]2(O)C(O)=C3C(=O)c4c(O)cccc4[C@@](C)(O)[C@H]3C[C@@H]12 [TETRACYCLINE] | 64 (≈ 144 µM) | 0.5 (≈ 1.13 µM) | > 64 | 0.06 (≈ 0.135 µM) | – | –
6 | N=C(N)Cc1cccc2c(-c3ccc(C(F)(F)F)cc3)cccc12 | 8 (≈ 24.4 µM) | 4 (≈ 12.2 µM) | 8 (≈ 24.4 µM) | 4 (≈ 12.2 µM) | – | –
7 | CN[C@H](CC(C)C)C(=O)N[C@H]1C(=O)N[C@@H](CC(N)=O)C(=O)N[C@H]2C(=O)N[C@H]3C(=O)N[C@H](C(=O)N[C@H](C(=O)O)c4cc(O)cc(O)c4-c4cc3ccc4O)[C@H](O)c3ccc(c(Cl)c3)Oc3cc2cc(c3O[C@@H]2O[C@H](CO)[C@@H](O)[C@H](O)[C@H]2O[C@H]2C[C@](C)(N)[C@H](O)[C@H](C)O2)Oc2ccc(cc2Cl)[C@H]1O [VANCOMYCIN] | – | 1 (≈ 0.69 µM) | > 64 | – | – | –
8 | COc1cc(C(F)(F)F)ccc1-c1cccc2c(CN=C(N)N)cccc12 | 8 (≈ 21.4 µM) | 4 (≈ 10.7 µM) | 4 (≈ 10.7 µM) | 2 (≈ 5.36 µM) | – | –
9 | NC(N)=NCc1cccc2c(-c3ccc(C(F)(F)F)cc3)cccc12 | 8 (≈ 23.3 µM) | 8 (≈ 23.3 µM) | 16 (≈ 46.6 µM) | 2 (≈ 5.82 µM) | – | –
10 | CC(C)(C)c1ccc(-c2cccc3c(CCN=C(N)N)cccc23)cc1 | 2 (≈ 5.79 µM) | 2 (≈ 5.79 µM) | 2 (≈ 5.79 µM) | 1 (≈ 2.89 µM) | – | –
11 | C[n+]1cc2c3c(ccc2c2ccc4cc5c(cc4c21)OCO5)OCO3 [SANGUINARIUM] | 2 | 8 | 16 | 2 | – | –
12 | Cc1onc(-c2ccccc2)c1C(=O)N[C@@H]1C(=O)N2[C@@H]1SC(C)(C)[C@@H]2C(=O)O [OXACILLIN] | > 64 | 8 (≈ 19.9 µM) | > 64 | 0.06 (≈ 0.149 µM) | – | –
13 | CC(C)(C)c1ccc(-c2cccc3c(CN)cccc23)cc1 | 4 (≈ 13.8 µM) | 8 (≈ 27.6 µM) | 8 (≈ 27.6 µM) | 4 (≈ 13.8 µM) | – | –
14 | CC[C@H]1OC(=O)[C@H](C)[C@@H](O[C@H]2C[C@@](C)(OC)[C@@H](O)[C@H](C)O2)[C@H](C)[C@@H](O[C@@H]2O[C@H](C)C[C@H](N(C)C)[C@H]2O)[C@](C)(O)C[C@@H](C)C(=O)[C@H](C)[C@@H](O)[C@]1(C)O [ERYTHROMYCIN] | > 64 | 1 (≈ 1.36 µM) | > 64 | 0.13 (≈ 0.177 µM) | – | –
15 | CC(C)(C)c1ccc(-c2cccc3c(CN=C(N)N)cccc23)cc1 | 2 (≈ 6.03 µM) | 2 (≈ 6.03 µM) | 4 (≈ 12.1 µM) | 0.5 (≈ 1.51 µM) | tde | inactive
16 | CC(C)(C)c1ccc(-c2ccc(CCN)c3ccccc23)cc1 | 4 (≈ 13.2 µM) | 4 (≈ 13.2 µM) | 4 (≈ 13.2 µM) | 4 (≈ 13.2 µM) | – | –
17 | NC(N)=NCc1cccc2c(-c3ccc(Cl)cc3)cccc12 | 8 (≈ 25.8 µM) | 8 (≈ 25.8 µM) | 8 (≈ 25.8 µM) | 2 (≈ 6.46 µM) | – | –
18 | NC(N)=NCCc1cccc2c(-c3ccc(C(F)(F)F)cc3)cccc12 | 4 (≈ 11.2 µM) | 4 (≈ 11.2 µM) | 4 (≈ 11.2 µM) | 1 (≈ 2.8 µM) | – | –
19 | CCC[C@@H]1C[C@@H](C(=O)N[C@@H]([C@H]2O[C@H](SC)[C@H](O)[C@@H](O)[C@H]2O)[C@H](C)Cl)N(C)C1 [CLINDAMYCIN] | > 64 | 2 (≈ 4.71 µM) | > 64 | 0.03 (≈ 0.0706 µM) | – | –
20 | COc1ccc2c(c[n+](C)c3c4cc5c(cc4ccc23)OCO5)c1OC [CHELERYTHRINE] | 4 | 32 | 32 | 4 | – | –
21 | COc1cc(C(F)(F)F)ccc1-c1cccc2c(CCN)cccc12 | 16 (≈ 46.3 µM) | 8 (≈ 23.2 µM) | 8 (≈ 23.2 µM) | 8 (≈ 23.2 µM) | – | –
22 | CC(C)(C)c1ccc(-c2cccc3c(CCN)cccc23)cc1 | 4 (≈ 13.2 µM) | 2 (≈ 6.59 µM) | 4 (≈ 13.2 µM) | 2 (≈ 6.59 µM) | tde | inactive
23 | CC(C)(C)c1ccc(-c2ccc(CN)c3ccccc23)cc1 | 8 (≈ 27.6 µM) | 8 (≈ 27.6 µM) | 8 (≈ 27.6 µM) | 4 (≈ 13.8 µM) | – | –
24 | NC(N)=NCc1cccc2c(-c3ccc(C4CC4)cc3)cccc12 | 8 (≈ 25.4 µM) | 8 (≈ 25.4 µM) | 8 (≈ 25.4 µM) | 1 (≈ 3.17 µM) | – | –
25 | COc1cc(C(F)(F)F)ccc1-c1cccc2c(CCN=C(N)N)cccc12 | 8 (≈ 20.7 µM) | 4 (≈ 10.3 µM) | 4 (≈ 10.3 µM) | 2 (≈ 5.16 µM) | – | –
26 | NCCc1cccc2c(-c3ccc(C(F)(F)F)cc3O)cccc12 | 16 (≈ 48.3 µM) | 16 (≈ 48.3 µM) | 16 (≈ 48.3 µM) | 8 (≈ 24.1 µM) | – | –
